According to ChEMBL document CHEMBL4842350, “Discovery of a Novel Bromodomain and Extra Terminal Domain (BET) Protein Inhibitor, I-BET282E, Suitable for Clinical Progression” (J Med Chem, 2021):

What was measured:
[1] = target: T1, Bromodomain-containing protein 4 (Homo sapiens, UniProt O60885); test: Inhibition of BRD4 in human whole blood assessed as reduction in LPS-induced IL-6 secretion preincubated for 30 mins followed by LPS stimulation and measured after 24 hrs by MSD assay; format: tissue-based
[2] = Half life in CD1 mouse at 1 mg/kg/hr, iv measured upto 24 hrs by LC-MS/MS analysis; format: ADME, organism-based; conditions: in vivo
Outline: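 Surgically cannulated male CD1 mice (n = 3), 1 h iv infusion via jugular vein at 1 mg/kg/h (0.2 mg/mL in 2% DMSO/98% 10% Kleptose HPB in saline, 5 mL/kg/h). Tail-vein blood to 24 h plus terminal cardiac sample at 26 h; LC-MS/MS, LLQ 5 ng/mL. Mean ± SD.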

[3] = Unbound fraction in Beagle dog blood at 100 to 1000 ng/ml by LC-MS/MS-based rapid equilibrium dialysis method; format: ADME, tissue-based, Canis lupus familiaris; conditions: dose 100-1000 ng/ml
Outline: (§1)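 Whole blood (male Balb/C mouse, male Wistar Han rat, male Beagle dog; human from one unmedicated donor) spiked to nominal 100 and 1000 ng/mL; 10 min at 37 °C, then rapid equilibrium dialysis against PBS 4 h at 37 °C, 100 rpm. Matrix-matched acetonitrile extraction, LC-MS/MS; mean of n = 6.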

[4] = Clearance in Wistar Han rat blood at 1 mg/kg/hr, iv measured upto 26 hrs by LC-MS/MS analysis; format: ADME, organism-based
[5] = Half life in Beagle dog at 1 mg/kg/hr, iv measured upto 28 hrs by LC-MS/MS analysis; format: ADME, organism-based, Canis lupus familiaris; conditions: in vivo
[6] = Cmax in Beagle dog at 5 mg/kg, po measured upto 24 hrs by HPLC-MS/MS analysis; format: ADME, organism-based, Canis lupus familiaris; parameters: route oral, dose 5 mg/kg, time <=24; conditions: in vivo
Outline: (§2)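 Oral suspension in 1% (w/v) hydroxypropylmethyl cellulose in water; male rats (n = 3) and male dogs (n = 4). AUC taken from 0 h to last quantifiable time point; Cmax is maximum observed plasma concentration; Tmax reported as median. Mean ± SD.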

Cytochrome P450 3A4 = Cytochrome P450 3A4 (Homo sapiens, UniProt P08684); test: Inhibition of recombinant human CYP3A4 expressed in Escherichia coli using VR as probe substrate incubated for 15 to 60 mins by fluorometric assay; format: ADME
Cytochrome P450 3A4, sequence (P08684 whole entry): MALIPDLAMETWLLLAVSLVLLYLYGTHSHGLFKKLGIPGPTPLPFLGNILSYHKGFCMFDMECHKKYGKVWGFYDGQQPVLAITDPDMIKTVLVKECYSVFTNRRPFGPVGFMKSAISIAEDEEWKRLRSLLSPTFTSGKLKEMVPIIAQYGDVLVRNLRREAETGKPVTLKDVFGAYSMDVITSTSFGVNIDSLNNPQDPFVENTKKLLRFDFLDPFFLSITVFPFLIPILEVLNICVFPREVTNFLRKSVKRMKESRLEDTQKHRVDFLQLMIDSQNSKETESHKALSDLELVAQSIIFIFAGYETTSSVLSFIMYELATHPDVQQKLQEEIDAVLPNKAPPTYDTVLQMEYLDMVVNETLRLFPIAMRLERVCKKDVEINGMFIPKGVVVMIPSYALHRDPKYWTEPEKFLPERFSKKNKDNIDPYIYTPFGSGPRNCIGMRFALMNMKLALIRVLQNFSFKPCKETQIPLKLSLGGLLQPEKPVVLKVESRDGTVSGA
Outline: (§3)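 Recombinant human CYPs coexpressed with NADPH reductase in E. coli bactosomes (0.1 mg protein/mL); profluorescent substrates ER (1A2), BMC (2C19), MMC (2D6), VividGreen or VividRed (3A4).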

[7] = Total blood clearance in Wistar Han rat at 1 mg/kg/hr, iv measured upto 26 hrs by LC-MS/MS analysis relative to hepatic blood flow; format: ADME, organism-based; conditions: in vivo
Cytochrome P450 1A2 = target: T2, Cytochrome P450 1A2 (Homo sapiens, UniProt P05177); test: Inhibition of recombinant human CYP1A2 expressed in Escherichia coli using ER as probe substrate incubated for 15 to 60 mins by fluorometric assay; format: ADME; outline: as §3
T2 sequence (P05177 whole entry): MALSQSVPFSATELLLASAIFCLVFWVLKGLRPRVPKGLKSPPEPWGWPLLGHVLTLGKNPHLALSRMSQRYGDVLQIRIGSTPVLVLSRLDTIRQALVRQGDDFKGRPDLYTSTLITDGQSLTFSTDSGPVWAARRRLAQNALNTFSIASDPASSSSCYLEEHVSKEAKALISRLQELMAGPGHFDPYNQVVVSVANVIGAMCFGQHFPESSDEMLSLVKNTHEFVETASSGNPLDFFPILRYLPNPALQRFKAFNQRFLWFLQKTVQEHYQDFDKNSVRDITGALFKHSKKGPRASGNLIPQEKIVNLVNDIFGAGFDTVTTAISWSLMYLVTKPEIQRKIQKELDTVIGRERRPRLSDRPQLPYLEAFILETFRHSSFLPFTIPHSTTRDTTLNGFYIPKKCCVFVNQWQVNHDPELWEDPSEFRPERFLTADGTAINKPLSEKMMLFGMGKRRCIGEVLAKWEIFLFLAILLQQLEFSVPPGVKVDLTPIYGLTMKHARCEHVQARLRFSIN

Cytochrome P450 2D6 = Cytochrome P450 2D6 (Homo sapiens, UniProt P10635); test: Inhibition of recombinant human CYP2D6 expressed in Escherichia coli using MMC as probe substrate incubated for 15 to 60 mins by fluorometric assay; format: ADME; outline: as §3
Cytochrome P450 2D6, sequence (P10635 whole entry): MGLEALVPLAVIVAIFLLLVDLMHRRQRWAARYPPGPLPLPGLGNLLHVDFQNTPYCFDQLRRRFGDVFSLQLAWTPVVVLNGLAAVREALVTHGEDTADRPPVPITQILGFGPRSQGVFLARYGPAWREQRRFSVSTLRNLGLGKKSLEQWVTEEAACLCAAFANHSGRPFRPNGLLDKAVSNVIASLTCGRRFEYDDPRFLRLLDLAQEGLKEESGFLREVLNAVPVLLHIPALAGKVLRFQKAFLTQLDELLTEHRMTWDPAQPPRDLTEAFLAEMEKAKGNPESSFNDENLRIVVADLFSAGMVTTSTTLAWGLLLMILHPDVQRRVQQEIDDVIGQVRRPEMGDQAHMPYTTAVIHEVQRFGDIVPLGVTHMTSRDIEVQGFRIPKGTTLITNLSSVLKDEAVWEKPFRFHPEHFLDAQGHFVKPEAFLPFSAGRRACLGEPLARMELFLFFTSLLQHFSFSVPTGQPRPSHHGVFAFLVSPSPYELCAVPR

[8] = target: T1, Bromodomain-containing protein 4; test: Binding affinity to BRD4 (unknown origin) assessed as change in melting temperature
[9] = Oral bioavailability in CD1 mouse at 3 mg/kg measured upto 8 hrs by LC-MS/MS analysis; format: ADME, organism-based; conditions: in vivo
Outline: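 Naive male CD1 mice (n = 3) given 3 mg/kg by oral gavage as suspension in 1% (w/v) methylcellulose 400, 0.6 mg/mL. Tail-vein blood to 8 h plus terminal cardiac sample at 12 h; LC-MS/MS, LLQ 5 ng/mL.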

[10] = Passive permeability in MDCK cells; format: ADME, cell-based, Canis lupus familiaris; conditions: dog, read-out: permeability
[11] = Tmax in Beagle dog at 5 mg/kg, po measured upto 24 hrs by HPLC-MS/MS analysis; format: ADME, organism-based, Canis lupus familiaris; conditions: in vivo; outline: as §2
[12] = target: T1, Bromodomain-containing protein 4; test: Binding affinity to BRD4 (unknown origin) by ITC assay
[13] = Tmax in Wistar Han rat at 1 mg/kg, po measured upto 24 hrs by HPLC-MS/MS analysis; format: ADME, organism-based; conditions: in vivo; outline: as §2
[14] = Volume of distribution at steady state in Beagle dog at 1 mg/kg/hr, iv measured upto 28 hrs by LC-MS/MS analysis; format: ADME, organism-based, Canis lupus familiaris; conditions: in vivo, read-out: Vdss
[15] = Volume of distribution at steady state in Wistar Han rat at 1 mg/kg/hr, iv measured upto 26 hrs by LC-MS/MS analysis; format: ADME, organism-based; conditions: in vivo, read-out: Vdss
[16] = Unbound fraction in human blood at 100 to 1000 ng/ml by LC-MS/MS-based rapid equilibrium dialysis method; format: ADME, tissue-based; conditions: dose 100-1000 ng/ml; outline: as §1
Cytochrome P450 2C9 = Cytochrome P450 2C9 (Homo sapiens, UniProt P11712)
Cytochrome P450 2C9, sequence (P11712 whole entry): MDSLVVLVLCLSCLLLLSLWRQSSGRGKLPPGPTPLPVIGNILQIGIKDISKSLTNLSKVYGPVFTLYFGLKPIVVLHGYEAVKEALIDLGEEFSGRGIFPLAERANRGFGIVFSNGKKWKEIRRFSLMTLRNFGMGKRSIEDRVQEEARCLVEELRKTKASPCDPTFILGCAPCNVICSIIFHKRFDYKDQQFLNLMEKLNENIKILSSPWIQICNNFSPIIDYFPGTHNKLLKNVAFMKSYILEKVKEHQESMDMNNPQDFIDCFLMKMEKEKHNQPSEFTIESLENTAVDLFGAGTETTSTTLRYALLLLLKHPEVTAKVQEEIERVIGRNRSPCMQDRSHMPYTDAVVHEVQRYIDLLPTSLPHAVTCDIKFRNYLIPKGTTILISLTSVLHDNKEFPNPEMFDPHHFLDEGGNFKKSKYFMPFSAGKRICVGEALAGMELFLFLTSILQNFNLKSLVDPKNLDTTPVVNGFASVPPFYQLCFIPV

[17] = target: T1, Bromodomain-containing protein 4; test: Inhibition of BRD4 in human PBMC assessed as reduction in LPS-induced IL-6 secretion incubated for 18 to 24 hrs by MSD assay
[18] = Clearance in CD1 mouse blood at 1.4 mg/kg/hr, iv measured upto 24 hrs by LC-MS/MS analysis
[19] = AUC(0 to t) in Beagle dog at 5 mg/kg, po measured upto 24 hrs by HPLC-MS/MS analysis; format: ADME, organism-based, Canis lupus familiaris; parameters: route oral, dose 5 mg/kg, time <=24; conditions: in vivo; outline: as §2
[20] = Oral bioavailability in Wistar Han rat at 3 mg/kg measured upto 24 hrs by HPLC-MS/MS analysis; conditions: in vivo
[21] = dog, hepatocytes, 2 h, 0.5 µM
[22] = Metabolic stability in mouse hepatocytes assessed as intrinsic clearance per g liver tissue at 0.5 uM measured upto 120 mins by LC-MS/MS analysis; format: ADME, cell-based, Hepatocyte; conditions: 2 h
Outline: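 Cryopreserved mouse hepatocytes at 0.7 million cells/mL in Williams Medium E, compound 0.5 μM final (also repeated at 0.05 μM), 37 °C. […] No-cell and no-compound controls.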

[23] = target: CREB-binding protein (Homo sapiens) (UniProt Q92793); test: Binding affinity to CBP (unknown origin) assessed as change in melting temperature
CREB-binding protein (Homo sapiens), sequence (Q92793 2-2442 limits assumed): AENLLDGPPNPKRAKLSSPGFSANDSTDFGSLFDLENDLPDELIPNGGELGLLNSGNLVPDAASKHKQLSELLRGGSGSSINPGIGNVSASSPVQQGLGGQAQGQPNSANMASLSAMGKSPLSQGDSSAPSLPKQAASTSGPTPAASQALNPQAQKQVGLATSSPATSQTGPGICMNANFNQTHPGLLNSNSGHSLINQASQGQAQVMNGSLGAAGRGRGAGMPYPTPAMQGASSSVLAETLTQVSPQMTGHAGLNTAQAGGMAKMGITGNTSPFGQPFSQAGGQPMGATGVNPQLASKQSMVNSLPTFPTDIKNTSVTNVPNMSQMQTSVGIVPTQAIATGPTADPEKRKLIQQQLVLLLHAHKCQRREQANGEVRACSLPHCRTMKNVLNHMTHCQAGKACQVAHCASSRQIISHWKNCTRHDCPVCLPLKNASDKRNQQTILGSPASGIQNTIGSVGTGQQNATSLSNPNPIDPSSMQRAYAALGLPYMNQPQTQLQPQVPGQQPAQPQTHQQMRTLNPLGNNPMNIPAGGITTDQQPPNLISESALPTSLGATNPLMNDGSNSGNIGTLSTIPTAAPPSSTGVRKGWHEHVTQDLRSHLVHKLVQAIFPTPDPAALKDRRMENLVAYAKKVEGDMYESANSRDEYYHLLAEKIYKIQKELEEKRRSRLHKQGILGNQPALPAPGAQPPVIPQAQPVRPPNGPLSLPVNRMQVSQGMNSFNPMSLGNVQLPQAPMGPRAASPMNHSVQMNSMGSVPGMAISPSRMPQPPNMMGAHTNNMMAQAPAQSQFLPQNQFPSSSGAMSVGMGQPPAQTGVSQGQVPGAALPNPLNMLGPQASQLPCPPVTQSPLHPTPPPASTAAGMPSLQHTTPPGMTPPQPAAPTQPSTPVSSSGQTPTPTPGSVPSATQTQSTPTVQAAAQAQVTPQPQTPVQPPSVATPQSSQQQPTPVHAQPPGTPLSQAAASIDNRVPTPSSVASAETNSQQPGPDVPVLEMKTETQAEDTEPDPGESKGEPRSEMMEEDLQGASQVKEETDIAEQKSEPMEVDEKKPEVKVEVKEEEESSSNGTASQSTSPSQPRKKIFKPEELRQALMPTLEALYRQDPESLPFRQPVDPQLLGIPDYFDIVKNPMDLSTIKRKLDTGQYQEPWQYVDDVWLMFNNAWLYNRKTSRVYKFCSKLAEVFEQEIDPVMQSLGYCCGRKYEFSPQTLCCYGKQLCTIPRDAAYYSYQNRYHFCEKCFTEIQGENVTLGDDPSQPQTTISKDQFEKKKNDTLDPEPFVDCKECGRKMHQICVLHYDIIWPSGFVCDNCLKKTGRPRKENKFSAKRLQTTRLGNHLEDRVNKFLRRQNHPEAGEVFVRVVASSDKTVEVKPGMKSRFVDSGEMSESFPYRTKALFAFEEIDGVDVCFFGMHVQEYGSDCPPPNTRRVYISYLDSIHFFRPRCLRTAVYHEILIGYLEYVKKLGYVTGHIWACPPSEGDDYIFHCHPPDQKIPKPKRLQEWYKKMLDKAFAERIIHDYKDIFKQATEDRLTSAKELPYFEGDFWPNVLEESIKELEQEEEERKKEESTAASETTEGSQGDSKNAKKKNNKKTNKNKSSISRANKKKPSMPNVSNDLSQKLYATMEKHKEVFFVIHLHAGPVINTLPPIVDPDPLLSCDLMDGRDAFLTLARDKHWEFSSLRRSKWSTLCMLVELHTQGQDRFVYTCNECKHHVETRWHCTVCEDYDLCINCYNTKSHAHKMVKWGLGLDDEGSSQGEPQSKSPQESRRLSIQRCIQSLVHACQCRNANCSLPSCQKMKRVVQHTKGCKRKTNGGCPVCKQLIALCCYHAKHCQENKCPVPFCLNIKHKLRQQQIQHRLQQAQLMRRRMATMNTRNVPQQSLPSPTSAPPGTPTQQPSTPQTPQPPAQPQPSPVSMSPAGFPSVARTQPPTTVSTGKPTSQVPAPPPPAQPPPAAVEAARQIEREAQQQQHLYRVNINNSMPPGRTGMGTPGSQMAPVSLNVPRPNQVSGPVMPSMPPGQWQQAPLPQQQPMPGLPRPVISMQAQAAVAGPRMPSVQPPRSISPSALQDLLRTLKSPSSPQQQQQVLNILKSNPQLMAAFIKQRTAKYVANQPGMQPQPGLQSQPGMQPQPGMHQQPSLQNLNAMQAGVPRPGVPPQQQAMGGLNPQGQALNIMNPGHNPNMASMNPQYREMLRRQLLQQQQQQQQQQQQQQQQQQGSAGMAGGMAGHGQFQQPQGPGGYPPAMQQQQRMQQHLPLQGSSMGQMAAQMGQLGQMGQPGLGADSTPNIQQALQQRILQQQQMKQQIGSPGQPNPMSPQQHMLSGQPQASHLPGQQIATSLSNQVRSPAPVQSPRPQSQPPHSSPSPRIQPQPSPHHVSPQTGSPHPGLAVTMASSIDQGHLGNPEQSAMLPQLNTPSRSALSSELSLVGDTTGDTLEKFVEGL

IC50 [1]: 0.316 µM
half-life [2]: 1.2 h
fraction unbound [3]: 0.24
clearance [4]: 20 mL/min/kg
half-life [5]: 1.8 h
Cmax [6]: 177 ng/mL
IC50 (Cytochrome P450 3A4): > 50 µM
CLH [7]: 22%
IC50 (Cytochrome P450 1A2): > 50 µM
IC50 (Cytochrome P450 2D6): > 50 µM
ΔTm [8]: 9.9 °C
bioavailability [9]: 51%
Papp [10]: 34.6 ×10⁻⁶ cm/s
Tmax [11]: 0.75 h
Activity [12]: 47.5 nM
Tmax [13]: 1 h
Vd [14]: 3.1 L/kg
Vd [15]: 2.2 L/kg
fraction unbound [16]: 0.17
IC50 (Cytochrome P450 2C9): > 50 µM
IC50 [17]: 0.1 µM
clearance [18]: 23 mL/min/kg
AUCt [19]: 367 ng·h/mL
bioavailability [20]: 74%
CLint [21]: 2.4 mL/min/g liver
CLint [22]: < 0.86 mL/min/g liver
ΔTm [23]: 3.4 °C
SMILES: COC[C@@H](C)n1c(C2CCOCC2)nc2cnc3cc(-c4c(C)noc4C)c(OC)cc3c21
